From ChEMBL document CHEMBL1153876, “Synthesis of some N-substituted nitroimidazole derivatives as potential antioxidant and antifungal agents” (2009) come the findings set out here.

SMILES strings stand for the structures. Values after ≈ are worked out from the molar mass of the structure shown.

Assay [1] in a line: Antioxidant activity assessed as inhibition of Fe2+-induced lipid peroxidation after 15 to 60 mins by TBARS assay relative to control. Type of assay: functional. On the set-up: concentration or dose not given beside the values. The method, boiled down: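 Substrate: egg yolk lipoprotein suspension, made by homogenising yolk with an equal volume of phosphate buffer pH 7.4. Compounds were added as 10^-3 mol/mL solution, with 0.7% FeSO4·7H2O to start non-enzymatic peroxidation, at 37 °C. Controls were Fe only and a blank with neither Fe nor compound; tocopheryl acetate was the reference. The supernatant was heated with acidic thiobarbituric acid at 95 °C for 1 h, extracted into n-butanol–pyridine 15:1, and read by optical density.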

The subject of a further assay is Sydowia polyspora. Description: Antifungal activity against Sclerophoma pityophila after 12 days. It is filed as functional. The conditions noted are these: for EC50: Sydowia polyspora, 288 h, read-out: ED50 (the source's name). The method, boiled down: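 Agar dilution on S. pityophila S 231: nine concentrations in geometric progression, 25 to 5000 ppm, in malt agar (1.5% agar, 4% malt extract), 90 mm dishes, three replicate plates each. Centrally inoculated with 5-mm disc from submargin of 10-day-old culture; 22 ± 1 °C, dark, up to 12 days. Growth rate versus compound-free plates gives ED50/ED100; non-growing inocula transferred to fresh agar to assess viability (LD).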

On to `O=C(Cn1cnc(N2CCOCC2)c1[N+](=O)[O-])c1ccc(Cl)cc1`, for which the Activity in assay [1] is 21%.
`O=C(Cn1cnc([N+](=O)[O-])c1[N+](=O)[O-])c1ccc(Cl)cc1`: in the assay on Sydowia polyspora, the ED100 is greater than 5000 ppm, the LD is recorded as less than 5000 ppm and the EC50 amounted to 1000 µg/mL (≈ 3220 µM). Further, the Activity in assay [1] came out at 60%.
For `Cc1nc(N2CCCC2)c([N+](=O)[O-])n1CC(=O)c1ccc(Cl)cc1`, in the assay with Sydowia polyspora, the ED100 is reported as greater than 5000 ppm, the LD is on record as less than 5000 ppm and the EC50 was greater than 5000 µg/mL. In addition, in assay [1], the Activity was determined as 20.8%.
`Cc1nc(N2CCCC2)c([N+](=O)[O-])n1CC(=O)c1ccccc1`: the Activity in assay [1] came out at 45.2%.
On the same count and under the same terms, with `Cc1nc([N+](=O)[O-])c([N+](=O)[O-])n1CC(=O)c1ccccc1` the figure was 26.4%.
Still for that read-out and setting: for `CC(=O)Cn1c(C)nc(Nc2ccccc2)c1[N+](=O)[O-]` the value was 15.1%; for `CC(=O)Oc1c(C)c(C)c2c(c1C)CCC(C)(CCC[C@H](C)CCC[C@H](C)CCCC(C)C)O2` (some centres not stated), 17.8%.
Regarding `Cc1nc(N2CCCCC2)c([N+](=O)[O-])n1CC(=O)c1ccc(Cl)cc1`, in the assay on Sydowia polyspora, the ED100 is less than 25 ppm, the LD was less than 5000 ppm and the EC50 is less than 25 µg/mL. Also, in assay [1], the Activity was found to be 36.9%.
As to `O=C(Cn1cnc(N2CCOCC2)c1[N+](=O)[O-])c1ccccc1`, in the assay on Sydowia polyspora, the ED100 is listed as less than 25 ppm, the LD is recorded as less than 5000 ppm and the EC50 was less than 25 µg/mL. In addition, in assay [1], the Activity came to 56.3%.
For `Cc1nc(N2CCCCC2)c([N+](=O)[O-])n1CC(=O)c1ccccc1` the same measures were greater than 5000 ppm, less than 5000 ppm, greater than 5000 µg/mL and 48.6%.
On to `Cc1nc(N2CCN(C)CC2)c([N+](=O)[O-])n1CC(=O)c1ccc(Cl)cc1`, for which, in assay [1], the Activity amounted to 37.1%.
Still for that read-out and setting: with `Cc1nc(N2CCN(C)CC2)c([N+](=O)[O-])n1CC(=O)c1ccccc1` the figure was 13%; with `O=C(Cn1cnc([N+](=O)[O-])c1[N+](=O)[O-])c1ccccc1`, 34.5%.
On the same count and under the same terms, with `Cc1ccccc1Nc1nc(C)n(CC(=O)c2ccc(Cl)cc2)c1[N+](=O)[O-]` the figure was 12.2%.
In the case of `Cc1nc([N+](=O)[O-])c([N+](=O)[O-])n1CC(=O)c1ccc(Cl)cc1`, in the assay on Sydowia polyspora, the ED100 is listed as greater than 5000 ppm, the LD is reported as less than 5000 ppm and the EC50 was 500 µg/mL (≈ 1540 µM). For the same compound, the Activity in assay [1] stood at 57.6%.
As to `Cc1nc(N2CCOCC2)c([N+](=O)[O-])n1CC(=O)c1ccccc1`, in assay [1], the Activity turned out to be 39.9%.
For `Cc1ccccc1Nc1ncn(CC(=O)c2ccccc2)c1[N+](=O)[O-]`, in assay [1], the Activity is 1.2%.
The same measure, in the same setting: with `Cc1nc(N2CCOCC2)c([N+](=O)[O-])n1CC(=O)c1ccc(Cl)cc1` the figure was 30.1%; with `O=C(Cn1cnc(N2CCCC2)c1[N+](=O)[O-])c1ccccc1`, 44.2%; with `O=[N+]([O-])c1c(N2CCOCC2)ncn1CC(O)CCl` (configuration not stated), 51.6%.
Still for that read-out and setting: for `CN1CCN(c2ncn(CC(O)CCl)c2[N+](=O)[O-])CC1` (configuration not stated) the value was 39.1%; for `CC(=O)Cn1c(C)nc(N2CCOCC2)c1[N+](=O)[O-]`, 23.1%; for `Cc1ccccc1Nc1nc(C)n(CC(=O)c2ccccc2)c1[N+](=O)[O-]`, -354%.
On to `Cc1ccccc1Nc1ncn(CC(=O)c2ccc(Cl)cc2)c1[N+](=O)[O-]`, for which, in assay [1], the Activity is -35.3%.
